According to ChEMBL document CHEMBL1141973, “6'-Methylpyrido[3,4-b]norhomotropane: synthesis and outstanding potency in relation to the alpha4beta2 nicotinic receptor pharmacophore model” (Bioorg Med Chem Lett, 2005):

Legend:
Format in all cases: cell-based
[1] = Binding affinity for nicotinic acetylcholine receptor alpha4-beta2 from mouse M10 cells; n=3
Procedure, shortened: (§1)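 α4β2 receptor immunoisolated with mAb 270 from mouse fibroblast M10 cells. Competition binding against (−)-[³H]nicotine at 7 nM. Ki was obtained from IC50 by Cheng–Prusoff, Ki = IC50/(1 + [L]/KD), with KD 3.8 nM.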

[2] = Dissociation constant for nicotinic acetylcholine receptor alpha4-beta2 of mouse M10 cells; n=3; procedure, shortened: as §1
[3] = target: T1, Neuronal acetylcholine receptor subunit alpha-7 (Homo sapiens, UniProt P36544); assay: Binding affinity for nicotinic acetylcholine receptor alpha 7 from human neuroblastoma SH-SY5Y cells; n=3
T1 sequence (P36544 whole entry): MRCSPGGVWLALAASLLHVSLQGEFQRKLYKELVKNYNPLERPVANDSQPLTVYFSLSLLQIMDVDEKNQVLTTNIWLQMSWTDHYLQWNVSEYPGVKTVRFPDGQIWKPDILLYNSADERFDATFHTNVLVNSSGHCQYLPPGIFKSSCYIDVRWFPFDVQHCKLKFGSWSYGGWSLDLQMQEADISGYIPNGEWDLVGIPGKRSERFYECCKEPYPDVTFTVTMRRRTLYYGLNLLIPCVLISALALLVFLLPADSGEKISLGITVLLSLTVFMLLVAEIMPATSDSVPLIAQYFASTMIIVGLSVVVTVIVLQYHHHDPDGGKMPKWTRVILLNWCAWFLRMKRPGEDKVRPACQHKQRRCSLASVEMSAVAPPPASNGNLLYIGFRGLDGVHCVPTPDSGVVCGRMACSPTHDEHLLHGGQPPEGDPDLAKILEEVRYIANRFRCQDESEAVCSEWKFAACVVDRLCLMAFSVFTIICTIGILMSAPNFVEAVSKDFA

[4] = target: T1, Neuronal acetylcholine receptor subunit alpha-7; assay: Dissociation constant for nicotinic acetylcholine receptor alpha 7 from human neuroblastoma SH-SY5Y cells; n=3

| SMILES | Ki [1] [nM] | Kd [2] [µM] | Ki [3] [µM] | Kd [4] [µM] |
| --- | --- | --- | --- | --- |
| c1cc2c(cn1)C1CCC(CC2)N1 (racemic) | 1.3 | 0.00308 | > 100 | 0.00106 |
| Cc1cc2c(cn1)C1CCC(CC2)N1 (racemic) | 0.39 | 0.00039 | ~1000 | 0.00106 |
| Clc1ccc(C2CC3CCC2N3)cn1 (racemic) [EPIBATIDINE] | 0.035 | 0.00308 | – | 0.00106 |
| c1cncc([C@@H]2CCCN2)c1 (racemic) [NORNICOTINE] | 14 | – | 138 | 0.00106 |
| CN1CCC[C@@H]1c1cccnc1 [R-NICOTINE] | 2.5 | 0.0038 | – | – |
